Assay outcomes (PubChem)
PTEN del growth = growth suppressors of cells with PTEN tumor suppressor deletion | HCT116 PTEN-null viability, CellTiter-Glo, 60 h; stronger effect = lower value | viability, % at 10 µM | 1.2% of 140,000 active;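 active means viability at or below a set limit, 4 SD under the median of all tested compounds, cut at about 3.7% in these data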;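 further: PTEN knockout HCT116 line with beta catenin targeted HCT116 as companion control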
Lung fibro prol = blocks proliferation of human lung fibroblasts. LL 47 human lung fibroblast viability, ATP luminescence; stronger effect = lower value. AID 719. 1.1% of 85,000 active. viability, % at 10 µM;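 active means viability at or below 50% in the single dose screen; inactive means viability above 50%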;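 further: compound exposure lasted 72 h before the ATP readout; 100% = median luminescence of untreated cell-only wells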
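Benchmarks: Cell-only wells, no compound | Test system: LL 47 human lung fibroblasts, passage 12 or lower | Input: 1,150 cells/well | Measured by: CellTiter-Glo luminescence measuring cellular ATP | Medium: IMEM, 15% FBS supplement | Schedule: Overnight attachment after seeding, then 72 h compound exposure at 37 °C | Doses: Compound addition at 0.1% DMSO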
bCat KO growth = beta-catenin-lacking colon tumor cell growth suppression | HCT116 beta-catenin knockout viability, CellTiter-Glo, 60 h; stronger effect = lower value | viability, % at 10 µM | 1.5% of 140,000 active | AID 818;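 active means viability at or under a set limit, the compound median less 4 SD, cut at about 6% in these data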;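 further: 0% = Hyamine 1622 control at 20 µM and 100% = untreated cell control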
HUVEC prolif 384 = human endothelial cell proliferation inhibition; HUVEC proliferation, CellTiter-Glo luminescence, 72 h; stronger effect = lower value; viability, % at 10 µM (by protocol); 1.1% of 86,000 active; AID 648;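 active means viability at or below 30%; inactive means viability above 30%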;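 further: 100% = median luminescence of DMSO-only cell control wells on each plate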
H69AR inhibit = growth inhibitors of human H69AR lung tumor cells. H69AR lung tumor viability, ATP luminescence, 72 h; stronger effect = lower value. viability, % at 10 µM. 6% of 85,000 active;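 active means viability at or below 40%; inactive means viability above 40%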;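 further: multidrug resistant small cell line overexpressing MRP-1 efflux transporter; 100% = mean luminescence of untreated control wells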
Active calls of the source: *; nt = no result shown. The entries come from a sample that favours hits as a whole.

SMILES	PTEN del growth	Lung fibro prol	bCat KO growth	HUVEC prolif 384	H69AR inhibit
CCCCCCc1cc2cc(C(=O)Nc3ccccc3OC)c(=O)oc2cc1O	83	nt	62	nt	nt
COc1ccc(-c2coc3cc4oc(=O)cc(C)c4cc23)cc1F	29	nt	32	nt	nt
CC(C)(C)n1nnnc1C(c1cccs1)N1CCN(c2ccccc2)CC1 (configuration not stated)	76	97	80	112	81
Cc1ccc(C2CC(c3ccc(Cl)cc3)=NNC2=O)cc1 (configuration not stated)	90	104	97	123	100
Cc1cccc(C)c1NC(=O)c1cn(-c2ccccc2)nc1-c1ccccc1	95	nt	89	nt	nt
COc1ccccc1OCCCCN1CCN(c2ccccc2OC)CC1	60	97	56	58	75
COc1ccc(-c2noc(CSc3nnc(Cc4ccccc4)n3-c3cccc(C)c3)n2)cc1OC	73	95	86	99	56
O=C(Cn1c(SCC(=O)N2CCCc3ccccc32)nc2ccccc21)N1CCCC1	93	88	91	81	80
CCc1ccc(OCC(=O)NC(NC(=S)Nc2ccccc2)C(Cl)(Cl)Cl)cc1 (configuration not stated)	8	nt	2.4*	nt	nt
CCOc1ccc(NC(=S)NC(C)c2cccs2)cc1 (configuration not stated)	93	nt	87	nt	nt
CCOC(=O)c1oc2ccccc2c1NC(=O)c1cccc(OC)c1	78	97	90	100	78
Cc1cc(C(=O)CSc2nc3ccccc3c(=O)n2C)c(C)n1Cc1ccc2c(c1)OCO2	15	81	7	24*	25*
O=C(NC(=S)N1CCOCC1)c1ccc([N+](=O)[O-])cc1	94	nt	94	nt	nt
COc1ccc(Nc2cc(C(=O)NCc3ccco3)c3ccccc3n2)c(OC)c1	95	nt	86	nt	nt
COc1cccc(-c2nnc(NC(=O)c3ccccc3Br)o2)c1	nt	93	nt	78	34*
Cc1ccc(NCC(=O)Nc2ccc(Br)cc2)cc1F	86	nt	95	nt	nt
COc1cccc(C(=O)c2sc(NC(C)C)nc2N)c1	4	43*	4.9*	52	46
CCOc1cc(CNCCO)cc(Br)c1OCc1ccc(Cl)cc1Cl	1.5*	nt	1.4*	nt	nt
Cc1cc(N2CCOCC2)ccc1/C=C\[N+](=O)[O-]	10	nt	4.4*	nt	nt
O=C1C2C3C=CC(C3)C2C(=O)N1CNc1ccc(O)cc1 (configuration not stated)	98	102	91	99	29*
CC1CCN(c2c(NCc3ccc(C(=O)N4CCN(C5CCCCC5)CC4)cc3)c(=O)c2=O)CC1	100	nt	86	nt	nt
CC1CCCN(c2oc(-c3cccc4ccccc34)nc2C#N)C1 (configuration not stated)	95	47*	89	96	95
Cc1ccc(Cn2nc(C)c(NC(=O)CSc3nc4c(c(C(F)(F)F)n3)CCc3ccccc3-4)c2C)cc1	7	nt	46	nt	nt
COc1cccc(C(=O)Nc2ccc(NC(=O)C(C)(C)C)cn2)c1	98	nt	93	100	37*
Nc1c(Cl)ncnc1N/N=C/c1ccc2ccccc2n1	3.0*	nt	5.1*	nt	nt
SMILES	PTEN del growth	Lung fibro prol	bCat KO growth	HUVEC prolif 384	H69AR inhibit
Cn1ccnc1SCC(=O)Nc1cc(C(F)(F)F)ccc1N1CCOCC1	114	nt	97	nt	nt
Cc1ccc(NC(=O)c2cc(-c3ccc(C)o3)nc3ccccc23)cc1	46	90	57	94	32*
Cc1[nH]nc2c1C(c1ccc(-c3ccc(Cl)cc3)o1)C(C#N)=C(N)O2 (configuration not stated)	0.7*	nt	1.3*	nt	nt
O=C(Cn1nnc(-c2ccc(Cl)cc2)n1)NCC1CCCCC1	83	91	92	87	87
Cc1ccc(NC(=O)CN2CCCCCC2)c(Br)c1	92	117	93	92	92
CSc1nccc(-c2nn(-c3ccc(C)cc3)ccc2=O)n1	23	58	19	48	24*
O=C1C2C3C=CC(CO)(O3)C2C(=O)N1c1ccccc1-c1ccccc1 (configuration not stated)	107	8.3*	93	78	3.9*
COc1ccc(C(=O)NN2CC(O)=C(c3nc4ccccc4n3C)C2=N)cc1OC	98	nt	105	nt	nt
CCOc1cc(-c2cc(-c3ccc(C)o3)nc(N)c2C#N)ccc1O	58	83	60	52	12*
CCOc1cc(/C=N/O)ccc1OCc1ccc(F)cc1	93	nt	96	nt	nt
Clc1ccc(-c2nc3cnccn3c2Nc2ccc3c(c2)OCO3)cc1	24	94	29	91	25*
CCOc1nc(Nc2ccc(OC)cc2)nc(OCC)n1	108	103	106	100	105
CC(C)(C)C(=O)Cn1c(=N)n(Cc2ccccc2Cl)c2ccccc21	88	95	87	116	73
Cn1c(=O)c2c(nc(CN3CCN(c4ccccc4)CC3)n2Cc2ccccc2Cl)n(C)c1=O	52	84	71	75	24*
COC(=O)[C@@H]1CC[C@H](C)[C@@H](c2ccc(C)cc2)N1C(=O)c1ccc(/C=N/O[C@@H](C)c2cn([C@H](CO)Cc3ccccc3)nn2)cc1	8	nt	17	nt	nt
CC(=O)CSc1nc2ccccc2o1	101	108	96	104	106
CCC(=O)N1c2ccc(S(=O)(=O)CCC(=O)NCc3cccs3)cc2CC1C (configuration not stated)	82	90	82	76	30*
Cc1cccc(NC(=O)CSc2nc3[nH]ncc3c(=O)n2-c2ccccc2)c1	80	nt	86	nt	nt
Cc1ccc(CSC2=Nc3ccccc3C3=NC(CC(=O)NCc4ccco4)C(=O)N23)cc1 (configuration not stated)	95	101	102	79	29*
Cc1noc(C)c1COC(=O)c1ccc2c(c1)S(=O)(=O)c1ccccc1C2=O	96	107	99	95	84
CCNC(=S)N(Cc1cccs1)Cc1cc2cc(OCC)ccc2[nH]c1=O	82	nt	76	nt	nt
COc1ccc(-c2nc(-c3ccc(NC(=O)c4ccc(Br)o4)cc3)no2)cc1OC	95	63	95	35	3.5*
CCCCn1c(NC(=O)c2ccccc2)nc2ccccc21	12	48*	17	70	14*
Cc1[nH]nc2c1C(c1ccsc1C)C(C#N)=C(N)O2 (configuration not stated)	1.2*	nt	91	nt	nt
CC(=O)Nc1ccc(S(=O)(=O)N2CCN(c3cccc(C)c3C)CC2)cc1	35	93	27	59	37*
SMILES	PTEN del growth	Lung fibro prol	bCat KO growth	HUVEC prolif 384	H69AR inhibit
COc1ccc(C(=O)c2sc(NC(C)C)nc2N)cc1OC	59	104	70	106	81
Cc1cc(C)nc(-n2nc(C)cc2Nc2ccccc2)n1	45	77	40	78	10*
CCC1CCCCN1S(=O)(=O)c1ccc(C(=O)Nc2nnc(-c3ccccc3Cl)o2)cc1 (configuration not stated)	16	64	16	57	20*
COc1cc(NS(=O)(=O)c2ccc(C)cc2)c2ncccc2c1	2.3*	9.1*	3.6*	19	4.0*
Cc1c(C(=O)NC(C(C)C)C(C)C)cccc1[N+](=O)[O-]	88	nt	90	nt	nt
Cc1cc(NC(=O)c2c(F)cccc2Cl)n(-c2nc3ccccc3[nH]2)n1	16	79	21	59	28*
